# MC4R barr agon – agonists of human melanocortin 4 receptor (MC4R) beta-arrestin; hit rate 0.98% among 360,000; AID 540308; U2OS MC4R beta-arrestin complementation, luminescence; percent of melanotan II response, DMSO zero; P32245; activation, % at 8.9 µM;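 active = activation above a per-plate cutoff, the mean activation of sample wells on that plate plus 3 SD, cut at about 8% in these data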
# TMEM16A inh – blocks the mouse calcium-activated chloride channel TMEM16A; Q8BHY3; AID 588511; hit rate 1.2% among 310,000; normalized B-score (activity score, 25-100; higher = stronger inhibition) at 10 µM; HEK293 TMEM16A/YFP iodide influx fluorescence, ionomycin;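 active = ratio plate-corrected score three or more library SD toward inhibition, starting fluorescence score within five deviations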;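 note: score derived from kinetic fluorescence span divided by baseline fluorescence per well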
# MC4R antagonist – antagonists of human melanocortin 4 receptor (MC4R); AID 540295; MC4R-expressing cells, MTII-stimulated cAMP, LANCE TR-FRET; hit rate 0.48% among 360,000; P32245; inhibition, % at 6.5 µM;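 active = inhibition above its plate's cutoff, the mean of tested wells on that plate plus 3 SD, cut at about 29% in these data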
#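 Material – human MC4R-expressing U2OS cells · Repeats – no replicates · Detection – TR-FRET with Eu-cAMP and labeled anti-cAMP, 671 nm · Times – compound 30 min, challenge 1 h, detection 1 h · Compound – single nominal compound dose of 6.5 µM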
# Beta apoptosis – blocks beta cell apoptosis. INS-1E cytokine-induced death, ATP luminescence, 48 h; percent of positive-control rescue, neutral wells zero. protection from apoptosis, % (no concentration beside the values). hit rate 0.8% among 300,000. AID 435005;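 active = Every replicate reaches about 75%, or at least half do and their mean reaches it too, limit read from the data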;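 note: higher means more ATP so stronger rescue from cytokine killing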
# CSC inhib – blocks cancer stem cells | hit rate 1.1% among 300,000 | cancer stem cell-like cells viability, luminescence | inhibition, % at 7.5 µM; in the data active = inhibition above about 75%; tested in HMLE shEcad cells
# TMEM16A act – activators or potentiators of mouse TMEM16A chloride channel; Q8BHY3; hit rate 0.3% among 340,000; HEK293 TMEM16A/YFP-H148Q/I152L, iodide quench fluorescence; hits give low values; B-score at 10 µM;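 active = fluorescence-ratio B-score plate-corrected deviation score at least 3 library SD below zero, with starting fluorescence score within 5 deviations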;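 note: channel opened by trigger with iodide after compound preincubation; score built on the fluorescence ratio of max minus min over baseline; more negative score means more quench and so TMEM16A activation or potentiation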
# Hits are given with their value; 0 = inactive; - = no result shown. This is a sample that favours compounds with a hit; in the whole collection about 3.8% have one here.
SMILES,MC4R barr agon,TMEM16A inh,MC4R antagonist,Beta apoptosis,CSC inhib,TMEM16A act
C=Cc1ccc(C2=CC(=O)C[C@H](c3ccc(OC)cc3)C2)cc1,0,-,0,0,0,0
O=C(CCN1CCN(Cc2ccccc2)CC1)NNC(=O)Nc1cccc(C(F)(F)F)c1,0,0,0,0,0,0
O=C(Nc1cccnc1)c1ccccc1Oc1ccccc1,0,0,0,0,0,0
O=C(Nc1ccc(OCC(=O)N2CCC(Cc3ccccc3)CC2)cc1)c1ccco1,0,0,0,98.1,0,0
O=C(CC1SC(=Nc2ccccc2)N(CCc2c[nH]c3ccccc23)C1=O)Nc1ccccc1F (stereo unspecified),0,0,0,0,81.1,0
CC(C)CN(C(=O)CCCOc1ccc(Cl)cc1Cl)c1c(N)n(Cc2ccccc2)c(=O)[nH]c1=O,0,0,0,0,-,0
CC(NC(=O)c1cc2cc(Br)ccc2oc1=N)c1ccccc1 (stereo unspecified),0,25,0,0,0,0
COc1c2c(c(OC)c3ccccc13)[C@@]1(OC2)O[C@H](CCO)C[C@H](O)[C@H]1O,0,-,0,-,-,-
CCCCCOc1ccc(Br)cc1CSC(=N)N,0,-,0,-,-,-7.73
CCc1ccccc1N(CC(=O)NC1CCCCC1)C(=O)CCC(=O)Nc1ccccn1,0,0,0,0,0,-5.8
CCCCN(C(=O)C1=NN(c2ccccc2)C(=O)CC1)c1c(N)n(CC(C)C)c(=O)[nH]c1=O,0,-,0,0,0,0
CC(Sc1nnc(CC(=O)Nc2ccccc2F)n1C)C(=O)Nc1nccs1 (stereo unspecified),0,0,0,0,0,0
O=C(CN1C(=O)C2CC=CCC2C1=O)NC1CCCc2ccccc21 (stereo unspecified),0,0,0,0,0,-23
CC(C)(C)C(=O)Nc1nc(=S)ss1,0,100,0,0,0,0
CCC1(c2ccc(F)cc2)NC(=O)N(CC(=O)Nc2cc(C)on2)C1=O (stereo unspecified),0,-,0,-,-,-39
CCOc1ccc(/C=N/Nc2ccc(Cl)nn2)c(O)c1,0,0,0,119,0,0
Oc1ccc(N=Nc2ccccc2C(F)(F)F)c2cccnc12,0,0,0,90,100,0
COc1ccc(-c2cc(C)no2)cc1S(=O)(=O)Nc1ccccc1,0,0,0,0,0,0
CC1CC(C)(C)CC2(C1)NC(=O)N(CC(=O)N1CCN(Cc3ccc(C#N)cc3)CC1)C2=O (stereo unspecified),0,-,0,-,-,0
COc1ccc(-c2noc(-c3csc([C@@H]4O[C@H](CO)[C@H](O)[C@H](O)[C@H]4O)n3)n2)cc1OC,0,-,0,-,-,-
Cc1noc(C)c1NC(=O)N(C)C[C@H]1Oc2ccc(NC(=O)Nc3ccc(C(F)(F)F)cc3)cc2C(=O)N([C@H](C)CO)C[C@@H]1C,0,-,0,0,0,0
N=c1ccn(CC(=O)c2ccc(-c3ccccc3)cc2)cc1,0,0,0,133.9,0,0
C=CCNc1nc(-c2cccc(OC)c2O)nc2ccccc12,9.4,0,0,0,0,0
C=C1/C=C(\C)[C@](C)(O)C[C@H](O)CC(=O)[C@H](O)[C@@H](O)[C@H](C)C[C@H](C)OC(=O)/C(C)=C/CC/C=C/[C@@H]2O[C@H]2C[C@H](C)C1,-,-,-,92.3,-,-
CCOC(=O)c1c(C)[nH]c(C(=O)CN2CCN(CC)CC2)c1C,0,0,0,0,0,0
SMILES,MC4R barr agon,TMEM16A inh,MC4R antagonist,Beta apoptosis,CSC inhib,TMEM16A act
c1ccc(Nc2ccnc(Nc3ccccc3)n2)cc1,0,25,0,-,0,0
O=C(COc1cccc(C(F)(F)F)c1)N1CCN(c2ccccc2O)CC1,0,0,0,0,0,0
O=C(Nc1cccnc1)C1(F)C(F)(F)C(F)(F)C(F)(F)C(F)(F)C1(F)F,0,0,0,110,0,0
COc1ccccc1C(=O)Nc1nc2ccccc2s1,0,0,0,0,104.6,0
O=C(CSc1nnc(CNC(=O)c2cccs2)o1)Nc1ccc(F)cc1F,0,0,0,0,0,0
COc1ccc(-c2cc3nc(C)n(N)c(=O)c3s2)cc1,0,0,0,0,97,0
COc1ccc(Nc2nc(N)nc(CCl)n2)cc1,18,0,0,0,0,0
COc1ccc(C(=O)c2sc3nc(-c4ccc(OC)cc4)ccc3c2N)cc1,9.2,0,0,0,0,0
Cc1cc(C)n(-c2ccc3cccc(NS(C)(=O)=O)c3n2)n1,0,0,0,-,87,0
OCc1ccc2c(c1)c(-c1ccc3c(c1)OCCO3)c(-c1ccccc1)n2-c1ccccc1,0,-,0,0,92,0
O=C(Nc1nc2c(F)cc(F)cc2s1)c1ccccn1,0,0,0,92.9,0,0
O=C1C=CC(=O)N1c1ccc2c(c1)Cc1cc(F)ccc1-2,0,-,32,-,-,0
O=C(COc1ccc(Br)cc1Cl)NC(=S)Nc1ccccn1,0,0,0,0,0,0
CCOC(=O)/C(=N/Nc1ccccc1)c1csc(Nc2ccccc2)n1,0,0,0,0,107,0
Oc1ccc(Nc2nc(-c3ccccc3O)nc3ccccc23)cc1,0,0,0,0,83,0
C[C@@H]1CN([C@@H](C)CO)C(=O)CCCn2cc(nn2)CO[C@H]1CN(C)S(=O)(=O)c1ccccc1F,0,-,0,-,-,-
Cc1ccc(-c2csc(=Nc3cccnc3)n2CCCN2CCCC2=O)cc1C,0,0,0,0,0,0
O=C(COc1ccccc1Br)Nc1ccccc1C(F)(F)F,9.4,0,0,0,0,0
CC1CN(S(=O)(=O)c2cccc(C(=O)Nc3ccc(S(=O)(=O)NC4=NCCCCC4)cc3)c2)CC(C)O1 (stereo unspecified),0,0,0,-,0,0
C=CCNC(=S)N/N=C/c1ccccc1OCCOc1ccccc1,8.9,0,0,0,0,0
CC(C)Cc1nc(N2CCN(C(=O)c3ccccc3)CC2)c(C#N)c2c1CCC2,0,0,0,0,0,0
Cc1cc(N2CCN(S(=O)(=O)c3ccc(Cl)cc3)CC2)c2ccccc2n1,0,100,0,81.5,0,0
O=C(/C=C/c1cn(CC(O)CN2CCCCC2)c2ccccc12)c1ccccc1 (stereo unspecified),0,-,0,-,-,0
CC1(C)CC2(C)CC(=O)C1C(C(=O)O)C2C(=O)O (stereo unspecified),0,-,0,-,-,-
CCOc1cc(S(=O)(=O)NCc2ccncc2)ccc1Cl,0,0,0,111,0,0
Cc1cccc(N/N=C/c2ccccc2O)c1,0,0,0,0,94,0
COc1ccc(OC)c(Nc2nc(NCc3ccco3)c3ccccc3n2)c1,0,0,0,-,0,0
CCOc1ccc2nc(NC(=O)c3ccccn3)sc2c1,0,0,0,76.9,94.2,0
O=C(COc1cccc2ccccc12)N/N=C/c1ccccc1OCc1ccc(C(=O)O)cc1,0,100,0,0,0,0
CCOC(=O)C1CCCN(C(=O)c2ccccc2NS(=O)(=O)c2ccc(F)cc2)C1 (stereo unspecified),0,-,0,0,0,0

# Screens as filed in PubChem BioAssay.
